Consider 34 molecules from ChEMBL document CHEMBL1156932, “Structure based drug design: development of potent and selective factor IXa (FIXa) inhibitors” (J Med Chem, 2010).

For experiment [1], the target named is Urokinase-type plasminogen activator (Homo sapiens, UniProt P00749).
Experiment [2] addresses Coagulation factor IX (Homo sapiens, UniProt P00740). Nature of the experiment: Inhibition of human recombinant factor 9a by amidolytic assay.
Experiment [3] addresses Coagulation factor X (Homo sapiens, UniProt P00742). Nature of the experiment: Inhibition of factor 10a by amidolytic assay. The method in brief:
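[…] taken as the mean of at least three experiments. Variation between runs stated as under 10%.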

The nature of experiment [4]: Selectivity ratio of Ki for factor 10a to Ki for human recombinant factor 9a.
The nature of experiment [5]: Selectivity ratio of Ki for uPA to Ki for human recombinant factor 9a.

Bounds are passed on as bounds.

Sequence of Coagulation factor X (P00742 41-179 limits assumed): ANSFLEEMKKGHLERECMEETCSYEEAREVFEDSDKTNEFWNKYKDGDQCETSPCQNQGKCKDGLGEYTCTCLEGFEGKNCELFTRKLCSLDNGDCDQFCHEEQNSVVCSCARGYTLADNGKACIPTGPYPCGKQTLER
Sequence of Coagulation factor X (P00742 235-488 limits assumed): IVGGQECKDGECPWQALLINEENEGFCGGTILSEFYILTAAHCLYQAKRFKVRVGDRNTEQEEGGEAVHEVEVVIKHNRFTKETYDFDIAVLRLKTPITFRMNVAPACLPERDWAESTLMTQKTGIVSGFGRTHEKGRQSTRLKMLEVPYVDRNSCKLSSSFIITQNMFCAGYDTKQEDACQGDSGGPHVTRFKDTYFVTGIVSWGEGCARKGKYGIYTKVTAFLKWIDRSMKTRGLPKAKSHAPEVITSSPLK
Sequence of Coagulation factor IX (P00740 47-191 limits assumed): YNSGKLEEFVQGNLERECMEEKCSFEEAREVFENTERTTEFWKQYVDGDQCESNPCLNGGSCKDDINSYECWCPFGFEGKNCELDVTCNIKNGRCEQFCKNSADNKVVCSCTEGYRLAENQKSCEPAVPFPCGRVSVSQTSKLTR
Sequence of Coagulation factor IX (P00740 227-461 limits assumed): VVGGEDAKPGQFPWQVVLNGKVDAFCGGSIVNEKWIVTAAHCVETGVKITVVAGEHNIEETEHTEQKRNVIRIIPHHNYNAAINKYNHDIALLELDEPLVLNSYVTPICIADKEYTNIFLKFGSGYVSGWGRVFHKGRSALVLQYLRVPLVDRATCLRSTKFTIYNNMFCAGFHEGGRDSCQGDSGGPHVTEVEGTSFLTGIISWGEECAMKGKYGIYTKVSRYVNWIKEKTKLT

Regarding `CNC(=O)OCC(Oc1cccc2sc(C(=N)N)cc12)c1ccccc1` (stereo not drawn), the Ki in experiment [1] worked out at 210 nM; in experiment [2] it was 97 nM; in experiment [3] it was 700 nM.

As to `N=C(N)c1cc2c(OC(COC(=O)Nc3ccccc3)c3ccccc3)cccc2s1` (stereo not drawn), the results for the Ki in experiment [1], in experiment [2] and in experiment [3] were 440 nM, 10 nM and 1810 nM, respectively. The Ratio Ki was determined as 181 in experiment [4] and 44 in experiment [5].

On to `COC(=O)C(Oc1cccc2sc(C(=N)N)cc12)c1ccccc1` (stereo not drawn), for which the inhibition constant Ki in experiment [1] is 500 nM; in experiment [2], 500 nM; in experiment [3], 13800 nM.

Regarding `CN1CCN(Cc2ccc(NC(=O)OCC(Oc3cccc4sc(C(=N)N)cc34)c3ccccc3)cc2)CC1` (stereo not drawn), the Ki was determined as 201 nM in experiment [1], 10 nM in experiment [2] and 1560 nM in experiment [3]. The Ratio Ki in experiment [4] is 156; in experiment [5] it was 20.

Take `N=C(N)c1cc2c(OC(COC(=O)Nc3cccc(F)c3)c3ccccc3)cccc2s1` (stereo not drawn): the Ki in experiment [1] came to 935 nM; in experiment [2], 25 nM; in experiment [3] it was 1300 nM. Further, the Ratio Ki is 52 in experiment [4] and 37 in experiment [5].

On to `N=C(N)c1cc2c(OC(COC(=O)Nc3ccccc3CN)c3ccccc3)cc(F)cc2s1` (stereo not drawn), for which the inhibition constant Ki in experiment [1] was 828 nM; in experiment [2], 4.4 nM; in experiment [3], 2110 nM. Moreover, the Ratio Ki in experiment [4] is 486; in experiment [5] it was 190.

Turning to `CC(=O)NCC(Oc1cccc2sc(C(=N)N)cc12)c1ccccc1` (stereo not drawn), the values for the inhibition constant (Ki) in experiment [1], in experiment [2] and in experiment [3] were 220 nM, 340 nM and 1300 nM, respectively.

As to `N=C(N)c1cc2c(OC(C(=O)Nc3ccccc3)c3ccccc3)cccc2s1` (stereo not drawn), the Ki in experiment [1] worked out at 140 nM; in experiment [2], 170 nM; in experiment [3], 150 nM.

As for `N=C(N)c1cc2c(OC(CN)c3ccccc3)cccc2s1` (stereo not drawn), the Ki in experiment [1] was determined as 270 nM; in experiment [2] it was 160 nM; in experiment [3], 4450 nM.

`COc1ccc(NC(=O)OCC(Oc2cccc3sc(C(=N)N)cc23)c2ccccc2)cc1` (stereo not drawn): the inhibition constant Ki in experiment [1] was 226 nM; in experiment [2], 5 nM; in experiment [3], 800 nM. In addition, the Ratio Ki in experiment [4] was found to be 160; in experiment [5] it was 45.

`COc1ccc(NC(=O)OC[C@@H](Oc2cccc3sc(C(=N)N)cc23)c2ccccc2)cc1`: the Ki was determined as 1630 nM in experiment [1], 35 nM in experiment [2] and 3770 nM in experiment [3]. Besides, the Ratio Ki in experiment [4] came out at 108; in experiment [5], 47.

With `N=C(N)c1cc2c(OC(CNCc3ccccc3)c3ccccc3)cccc2s1` (stereo not drawn), the values for the Ki in experiment [1], in experiment [2] and in experiment [3] were 310 nM, 100 nM and 250 nM, respectively.

For the molecule `COc1cccc(NC(=O)C(Oc2cccc3sc(C(=N)N)cc23)c2ccccc2)c1` (stereo not drawn), the Ki in experiment [1] amounted to 170 nM; in experiment [2], 130 nM; in experiment [3], 290 nM.

On to `CN(C)C(=O)c1ccc(NC(=O)C(Oc2cccc3sc(C(=N)N)cc23)c2ccccc2)cc1` (stereo not drawn), for which the inhibition constant Ki in experiment [1] was 160 nM; in experiment [2] it was 370 nM; in experiment [3], 0.6 nM.

With `CCNC(=O)OCC(Oc1cccc2sc(C(=N)N)cc12)c1ccccc1` (stereo not drawn), the values for the inhibitory constant (Ki) in experiment [1], in experiment [2] and in experiment [3] were 150 nM, 28 nM and 360 nM, respectively.

Consider `N=C(N)c1cc2c(OC(COC(=O)NCc3ccccc3)c3ccccc3)cccc2s1` (stereo not drawn), for which the Ki was found to be 510 nM in experiment [1], 61 nM in experiment [2] and 830 nM in experiment [3].

As to `CN(C)Cc1ccccc1NC(=O)OCC(Oc1cccc2sc(C(=N)N)cc12)c1ccccc1` (stereo not drawn), the Ki was 609 nM in experiment [1], 8 nM in experiment [2] and 828 nM in experiment [3]. Besides, the Ratio Ki turned out to be 104 in experiment [4] and 76 in experiment [5].

`N=C(N)c1cc2c(OC(CNC(=O)Nc3ccccc3)c3ccccc3)cccc2s1` (stereo not drawn): the Ki in experiment [1] is 250 nM; in experiment [2], 29 nM; in experiment [3], 960 nM.

As for `COC(=O)Cn1nc(C)c(NC(=O)OCC(Oc2cccc3sc(C(=N)N)cc23)c2ccccc2)c1C` (stereo not drawn), the Ki came out at 59 nM in experiment [1], 11 nM in experiment [2] and 1300 nM in experiment [3]. In addition, the Ratio Ki is 118 in experiment [4] and 5 in experiment [5].

On to `COC(=O)C(C)Oc1cccc2sc(C(=N)N)cc12` (stereo not drawn), for which the Ki in experiment [1] was 2270 nM; in experiment [2], 5150 nM; in experiment [3], more than 100000 nM.

On to `CCOC(=O)c1nccn1-c1ccc(NC(=O)C(Oc2cccc3sc(C(=N)N)cc23)c2ccccc2)cc1` (stereo not drawn), for which the inhibition constant Ki came out at 190 nM in experiment [1], 420 nM in experiment [2] and 2.6 nM in experiment [3].

Consider `CNCc1cc(NC(=O)OCC(Oc2cccc3sc(C(=N)N)cc23)c2ccccc2)n(C)n1` (stereo not drawn), for which the inhibition constant Ki in experiment [1] was 251 nM; in experiment [2], 5 nM; in experiment [3] it was 1270 nM. Moreover, the Ratio Ki came out at 254 in experiment [4] and 50 in experiment [5].

Consider `COC(=O)CCNC(=O)C(Oc1cccc2sc(C(=N)N)cc12)c1ccccc1` (stereo not drawn), for which the inhibition constant (Ki) in experiment [2] stood at 8400 nM.

For the molecule `N=C(N)c1cc2c(OC(COC(=O)Nc3ccccc3CN)c3ccccc3)cccc2s1` (stereo not drawn), the figures for the inhibition constant Ki in experiment [1], in experiment [2] and in experiment [3] were 297 nM, 4 nM and 825 nM, respectively. Moreover, the Ratio Ki in experiment [4] is 206; in experiment [5], 74.

Consider `Cc1noc(C)c1NC(=O)OCC(Oc1cccc2sc(C(=N)N)cc12)c1ccccc1` (stereo not drawn), for which the figures for the inhibitory constant (Ki) in experiment [1], in experiment [2] and in experiment [3] were 142 nM, 12 nM and 2250 nM, respectively. Further, the Ratio Ki in experiment [4] worked out at 210; in experiment [5], 12.

As for `COCc1cc(NC(=O)OCC(Oc2cccc3sc(C(=N)N)cc23)c2ccccc2)n(C)n1` (stereo not drawn), the Ki in experiment [1] was determined as 109 nM; in experiment [2] it was 9 nM; in experiment [3], 1560 nM. Besides, the results for the Ratio Ki in experiment [4] and in experiment [5] were 173 and 12, respectively.

Take `N=C(N)c1cc2c(OC(CNC(=O)Oc3ccccc3)c3ccccc3)cccc2s1` (stereo not drawn): the Ki in experiment [1] was 85 nM; in experiment [2], 50 nM; in experiment [3], 560 nM.

As for `N=C(N)c1cc2c(OC(C(=O)NCc3ccccc3)c3ccccc3)cccc2s1` (stereo not drawn), the Ki came to 510 nM in experiment [1], 390 nM in experiment [2] and 950 nM in experiment [3].

For the molecule `CN(C)CCNC(=O)C(Oc1cccc2sc(C(=N)N)cc12)c1ccccc1` (stereo not drawn), the Ki in experiment [1] came out at 2130 nM; in experiment [2] it was 1000 nM; in experiment [3], 3400 nM.

For the molecule `N=C(N)c1cc2c(OC(C(=O)Nc3ccc(C(=O)N4CCCC4)cc3)c3ccccc3)cccc2s1` (stereo not drawn), the inhibitory constant (Ki) in experiment [1] worked out at 130 nM; in experiment [2] it was 290 nM; in experiment [3], 0.5 nM.

For the molecule `N=C(N)c1cc2c(O[C@@H](c3ccccc3)c3nc(-c4ccccc4)no3)cccc2s1`, the figures for the inhibition constant (Ki) in experiment [1], in experiment [2] and in experiment [3] were 650 nM, 270 nM and 3970 nM, respectively.

Take `N=C(N)c1cc2c(OC(CO)c3ccccc3)cccc2s1` (stereo not drawn): the Ki in experiment [2] worked out at 270 nM; in experiment [3], 1740 nM.

For `COc1ccccc1NC(=O)C(Oc1cccc2sc(C(=N)N)cc12)c1ccccc1` (stereo not drawn), the Ki in experiment [1] turned out to be 120 nM; in experiment [2] it was 140 nM; in experiment [3], 70 nM.

In the case of `COc1ccc(NC(=O)C(Oc2cccc3sc(C(=N)N)cc23)c2ccccc2)cc1` (stereo not drawn), the results for the inhibition constant Ki in experiment [1], in experiment [2] and in experiment [3] were 140 nM, 140 nM and 52 nM, respectively.

The term Ki denotes a dissociation constant, usually derived from enzyme kinetics or from competition with a known ligand.
